Hits are enriched below; roughly 0.58% of the tested compounds scored in any of these assays.
Mdm2 ligase inh = blocks human Mdm2 ubiquitin ligase activity; Q00987; cell-based MDM2 ubiquitination luciferase reporter, 2 h; 0 = plate control, 100 = twice control, blank-subtracted; signal enhancement, % at 5 µM; 210,000 tested, 0.11% active; AID 1230;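 active means signal enhancement of 30% or more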;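 further: luminescence tracks abundance of the self-degrading MDM2-luciferase fusion protein; higher signal means inhibition of MDM2 E3 ligase activity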
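Material: Stable MDM2–luciferase fusion reporter cells | Amount: 2000 cells seeded into each well | Dosing: One concentration, 5 µM, with 0.2% DMSO | Incubation: 4 h cell settling then 2 h compound exposure, 37 °C | Measured by: Luciferase luminescence | Read-out basis: % enhancement relative to plate controls after blank subtraction | Benchmarks: Control and blank well means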
Rad51 HR inh = blocks human Rad51 in homologous recombination. Q06609. hRad51 DNA strand exchange, fluorescence dequenching. inhibition, % at 10 µM. 200,000 tested, 0.085% active;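 active means inhibition above 40% at the single screening dose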;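 further: 0% = DMSO control wells and 100% = blanks with heterologous ssDNA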
Target sequence (Q06609 whole entry, looked up): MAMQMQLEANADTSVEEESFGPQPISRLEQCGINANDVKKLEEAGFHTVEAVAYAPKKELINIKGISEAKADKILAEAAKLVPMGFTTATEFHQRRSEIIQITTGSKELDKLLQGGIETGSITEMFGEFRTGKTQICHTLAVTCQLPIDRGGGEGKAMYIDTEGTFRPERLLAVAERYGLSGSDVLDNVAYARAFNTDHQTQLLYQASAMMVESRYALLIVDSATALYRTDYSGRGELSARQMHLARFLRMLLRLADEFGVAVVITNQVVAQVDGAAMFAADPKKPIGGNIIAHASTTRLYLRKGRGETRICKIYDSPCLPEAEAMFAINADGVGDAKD
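Test system – preformed human Rad51 ssDNA filaments · Reagent – Donor/quencher-labelled 47-bp dsDNA substrate · Incubation – 37 °C 15-min filament assembly, 30-min compound preincubation, 15-min exchange · Signal – FRET fluorescence dequenching, excitation 485 nm, emission 520 nm · Read-out – percent inhibition from fluorescence, normalised to plate control and blank means · Benchmarks – plate control and blank wells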
Pf gamet viab = P. falciparum stage V gametocyte viability inhibition; inhibition, % at 10.9 µM; P. falciparum stage V gametocytes, ATP luminescence, 24 h; 150,000 tested, 0.065% active;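 active means inhibition above the mean plus 3 SD of compounds within the control limits, set per campaign, cut at about 38% in these data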;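 further: 0% = DMSO wells and 100% = medium only without gametocytes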
zVAD death inh = L929 zVAD cell death inhibition | L929 zVAD necroptosis rescue, ATP luminescence, 24 h; with zVAD 60 µM | 220,000 tested, 0.38% active | viability rescue, % at 10 µM | AID 1377;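 active means activation, scaled between plate controls, above about 75%, limit read from the data; inactive means activation under that limit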;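 further: 0% = zVAD with DMSO and 100% = DMSO alone without zVAD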
TNF necrop inh = blocks TNF-alpha induced death of Jurkat FADD-/- cells. Jurkat FADD-/- TNF necroptosis rescue, ATP luminescence, 24 h; 0 = TNF only, 100 = no-TNF cells. AID 463075. activation (protection from cell death), % at 10 µM. 220,000 tested, 0.068% active;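 active means activation, meaning protection from cell death, of at least 50% relative to plate controls; inactive means activation below 50%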;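 further: necroptosis triggered by 40 ng/mL TNF-alpha added together with compound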
zVAD death conf = confirmed blocker of zVAD induced death in L929 cells. AID 463117. L929 zVAD-induced necroptosis rescue, ATP luminescence, 24 h. shares compounds with zVAD death inh. activation (protection from necroptosis), % at 10 µM. 760 tested, 16% active;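 active means mean protection from necroptosis of at least 50% over duplicate tests; inactive means mean protection below 50%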;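 further: 0% = cells with zVAD alone and 100% = vehicle cells without zVAD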
* hit, by the source's call; . = no result given.

SMILES	Mdm2 ligase inh	Rad51 HR inh	Pf gamet viab	zVAD death inh	TNF necrop inh	zVAD death conf
Cc1cccc(NC(=O)Nc2ccc(C)c(C)c2)n1	-22.7	-0.5	.	75.0*	-1.4	6.3
CCN(CCO)c1ccc(N=Nc2cc(C)[nH]n2)cc1	-90.2	-3.6	-9.9	85.2*	26.1	34.4
O=C(c1cccc([N+](=O)[O-])c1)n1nc(-c2ccccc2)nc1NCc1ccccc1	-17.3	0.2	7.8	80.3*	4.1	3.1
Cn1c(C(=O)NCCN2CCCCCC2)cc2c(=O)n(C)c3ccccc3c21	-4.4	4.6	.	84.2*	3.2	10.3
CCC(c1nnc(SCC(=O)Nc2ccc(Cl)cc2C(F)(F)F)n1C1CCCCC1)N(C)C (stereo not given)	-16.3	4.2	.	1.6	-1.6	.
COc1ccccc1NC(=O)Nc1ccncc1	-16.6	14.8	-11.5	0.6	-2.4	.
S=c1[nH]nc(-c2ccncc2)n1/N=C/C(Cl)=C\c1ccccc1	-10.5	.	9.3	84.9*	1.8	5.5
S=c1[nH]nc(-c2ccncc2)n1/N=C/C=C/c1ccccc1	-9.0	13.1	10.0	0.7	2.3	.
C=CCn1c(SCC#N)nc2sc(CC)cc2c1=O	4.1	-4.4	7.7	0.5	-1.8	.
O=C(Nc1cccc(Oc2ccc3c(c2)C(=O)NC3=O)c1)c1cccs1	-5.1	-2.0	9.6	87.0*	0.2	43.4
O=C(Cc1n[nH]c(=O)c2ccccc12)NC(c1ccccc1)c1ccccc1	.	1.6	16.5	-0.3	0.1	.
CCCn1c(=O)c(-c2nc3ccccc3[nH]2)c(O)c2ccccc21	-18.1	.	18.7	71.4	-0.1	.
Cn1c(C(=O)NCc2ccccn2)cc2c(=O)n(C)c3ccccc3c21	-14.1	-4.8	.	88.9*	0.5	3.1
O=c1[nH]c2ccccc2n2c(=S)[nH]nc12	-2.6	.	12.6	2.4	3.3	.
CCOCCCn1c(SCC(=O)Nc2ccc(NC(C)=O)cc2)nc2ccccc2c1=O	.	.	10.4	.	.	.
CCCN(CCC)c1cc(Cl)nc(N)n1	-5.5	5.3	-13.9	0.5	-0.9	.
COc1ccc(NC(=O)Nc2ccc(Cc3ccncc3)cc2)cc1OC	-8.1	1.7	.	81.6*	-0.3	36.8
O=C(CN1C(=O)c2cccc3cccc(c23)C1=O)NCCN1CCOCC1	-10.1	3.8	.	3.6	1.4	.
O=C(c1c(F)cccc1F)N1CCCc2ccccc21	.	.	8.5	.	.	.
COc1cccc(CN2CCN(c3nc4nonc4nc3N3CCCCC3)CC2=O)c1	-1.4	.	8.8	-1.5	0.8	.
Cc1cc(C(=O)N/N=C/C=C/c2cccc([N+](=O)[O-])c2)n[nH]1	-7.1	10.7	-15.3	87.2*	18.6	0.5
CCCC(=O)n1nc(-c2cccnc2)nc1NCc1cccs1	5.2	.	-4.5	77.1*	1.7	0.7
Cc1cccc(NC(=O)Nc2ccc([N+](=O)[O-])cc2)n1	-27.9	-2.2	-5.6	76.5*	-0.5	40.0
CCCCNC(=O)Nc1nc2ccc(CC)cc2s1	-16.4	-0.3	18.7	78.0*	8.1	1.8
Nc1nonc1-n1nnc(C(=O)N/N=C/c2ccc(Br)cc2)c1CSC1=NCCS1	-3.4	4.5	-20.1	77.8*	-6.8	2.3
SMILES	Mdm2 ligase inh	Rad51 HR inh	Pf gamet viab	zVAD death inh	TNF necrop inh	zVAD death conf
O=C(COC(=O)c1ccc(O)cc1)Nc1ccc(Cl)cc1	-8.5	-5.3	-1.7	77.7*	1.7	20.9
CCc1nnc(NS(=O)(=O)c2ccc(N/C=C/C(=O)c3ccc(OC)cc3)cc2)s1	5.0	-2.0	2.9	79.5*	0.1	2.4
CCC(=O)n1nc(-c2cccnc2)nc1NCc1ccc(F)cc1	-6.8	-4.7	11.0	71.9	2.3	.
Cc1cccc(NC(=O)Nc2ccc(Cl)cc2)n1	.	.	20.4	.	.	.
Cn1c(C(=O)NCCCN2CCOCC2)cc2c(=O)n(C)c3ccccc3c21	-11.9	0.6	.	54.9	0.9	.
O=C1CCCc2c1[nH]c1ccccc21	18.4	-2.7	.	0.5	0.1	.
CCC(=O)n1nc(-c2cccnc2)nc1NCc1ccccc1	-17.5	.	17.4	79.3*	2.4	7.6
CN(C)/C=C/C(=O)c1ccc(Cl)cc1	2.3	-5.2	-3.4	0.8	-4.9	.
CN(C)/C=C/C(=O)c1ccc(-n2cccc2)cc1	-9.4	-28.5	-5.0	77.1*	-0.5	2.9
CCCCN(CC)CCCNC(=O)c1cc2c(=O)n(C)c3ccccc3c2n1C	-15.8	-4.5	.	80.1*	-0.8	33.5
COC1c2ccccc2C(=O)N1CCc1ccc(Cl)cc1 (stereo not given)	.	.	-2.9	.	.	.
O=c1cc(-c2ccccc2)oc2ccc(O)cc12	-22.5	3.7	14.0	73.0	-2.7	.
c1ccc2c3c([nH]c2c1)-c1[nH]ncc1CC3	-5.4	-6.7	.	91.0*	95.4*	93.1*
COc1ccc(-c2cc(=O)c3cc(O)ccc3o2)cc1	-12.2	-2.6	.	75.9*	-1.9	30.4
CCS(=O)(=O)c1ccc(O)c(NC(=O)NC2CCCCC2)c1	.	9.7	-1.9	-0.6	4.0	.
COC(=O)c1ccc(-c2ccc(/C=N/N3C(=O)C4C5C=CC(CC5)C4C3=O)o2)cc1 (stereo not given)	6.2	-1.2	-7.7	83.0*	5.7	0.4
Oc1ccccc1N=Cc1ccc[nH]1	-10.7	3.6	.	97.4*	7.8	6.6
ClC1=C(Cl)C(Cl)=C(Cl)C1=C/C=C/c1ccccc1	25.9	-9.6	-8.1	112.2*	-28.6	3.4
CC(C)OCCCNC(=O)c1cc2c(=O)n(C)c3ccccc3c2n1C	-9.0	11.4	.	9.5	0.1	.
CC(C)c1nnc(NC(=O)CCC(=O)N2CCN(c3ccccn3)CC2)s1	1.0	2.5	-21.3	36.4	-1.0	.
CN=C1S/C(=C/c2cn(CC(=O)OC)c3ccccc23)C(=O)N1C	-7.0	-15.1	12.4	67.1	-1.6	.
Nc1c2c(=O)oc(-c3ccccc3)cc2nn1-c1ccccc1	-5.4	.	-4.1	90.2*	-14.9	27.2
O=C(Oc1ccc(Nc2ncnc3ccccc23)cc1)c1cccnc1	-3.7	9.8	-11.0	80.5*	-0.7	1.1
Clc1ccc2[nH]c3c(c2c1)CCc1cn[nH]c1-3	-11.1	11.0	.	100.8*	90.4*	83.3*
Cc1cc(C)nc(N2CCN(C(=O)CCC(=O)Nc3nnc(C(C)C)s3)CC2)n1	-4.0	.	10.2	76.1*	-1.2	33.0
CCOC(=O)CCC(=O)NNC(=O)c1ccc(NC(=O)c2ccccc2)cc1	-2.1	.	-23.9	75.4*	-0.6	12.4
CC(=O)Nc1ccc(NC(=O)Nc2ccc(C)c(C)c2)cc1	-10.7	-10.7	.	79.5*	-2.6	1.2
O=c1cc(-c2ccc(O)c(O)c2)oc2cc(O)cc(O)c12	5.3	-0.3	4.2	84.6*	0.4	45.5
CCCn1c(SCC(=O)NCCc2ccccc2)nnc1-c1ccco1	18.0	5.2	.	-0.7	0.3	.
